For the assay, the system named is Mus musculus. Nature of the assay: Percent protection against TNF-alpha induced leukopenia in mice at a dose of 50 mg/Kg. The assay is classed as functional. In short, it runs like this: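 Mice given compound intraperitoneally in 250 uL saline, then 60 min later […] LPS in saline, ip. Blood was taken 2 h after LPS by retro-orbital puncture into heparinized tubes. Nucleated cells were counted, with neutrophil content as the leukopenia read-out.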

Structures are written as SMILES.

Compound `CCCn1c(=O)n(CCCC(=O)OCC)c(=O)c2nccnc21` gave a Protection of 60%.

These data come from ChEMBL document CHEMBL1129287, “Substituted xanthines, pteridinediones, and related compounds as potential antiinflammatory agents. Synthesis and biological evaluation of inhibitors of tumor necrosis factor alpha” (J Med Chem, 1996).
